Measured values published in ChEMBL document CHEMBL3272244, “Synthesis and biological activity of two metabolites of 1-methyl-5-(1-methylethyl)-2-nitro-1 H-imidazole, an antiprotozoal agent” (J Med Chem, 1977).
≈ marks a conversion by molar mass, not a printed value.

Experiments:
[1] = system: Staphylococcus aureus; test: Antibacterial activity against Staphylococcus aureus Tour assessed as growth inhibition; type: functional
[2] = system: Clostridium perfringens; test: Antibacterial activity against Clostridium perfringens ISS 30453 assessed as growth inhibition; type: functional
[3] = system: Escherichia coli; test: Antibacterial activity against Escherichia coli SKF 12140 assessed as growth inhibition; type: functional
[4] = system: Trichomonas vaginalis; test: Antiprotozoal activity against Trichomonas vaginalis assessed as static effect; type: functional
[5] = system: Trichomonas vaginalis; test: Antiprotozoal activity against Trichomonas vaginalis assessed as cidal effect; type: functional
[6] = system: Trichomonas vaginalis; test: Antiprotozoal activity against Trichomonas vaginalis infected in po dosed mouse; type: functional
[7] = system: Trichomonas vaginalis; test: Ratio of compound ED50 to metronidazole ED50 for Trichomonas vaginalis infected in po dosed mouse; type: functional
[8] = Acute toxicity in po dosed mouse; type: organism-based; details: in vivo
How it was run: (§1)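 Mice dosed with the agent. LD50 values were computed by the Litchfield and Wilcoxon method.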

[9] = Acute toxicity in ip dosed mouse; type: organism-based; details: in vivo; how it was run: as §1

Row | SMILES | MIC [1] [µg/mL] | MIC [2] [µg/mL] | MIC [3] [µg/mL] | MIC [4] [µg/mL] | MIC [5] [µg/mL] | ED50 [6] [mg/kg] | Ratio ED50 [7] | LD50 [8] [mg/kg] | LD50 [9] [mg/kg]
1 | CC(C)c1cnc([N+](=O)[O-])n1C | > 300 | 5 (≈ 29.6 µM) | > 300 | 5 (≈ 29.6 µM) | 20 (≈ 118 µM) | 2.03 | 0.17 |  | 
2 | Cc1ncc([N+](=O)[O-])n1CCO [METRONIDAZOLE] | > 300 | 0.5 (≈ 2.92 µM) | > 300 | 0.5 (≈ 2.92 µM) | 5 (≈ 29.2 µM) | 11.5 | 1 |  | 
3 | Cn1c(C(C)(C)O)cnc1[N+](=O)[O-] | 100 (≈ 540 µM) | 25 (≈ 135 µM) | 100 (≈ 540 µM) | 6.2 (≈ 33.5 µM) | 25 (≈ 135 µM) | 2.5 | 0.21 | 698 | 475
4 | Cn1c(C(C)(O)CO)cnc1[N+](=O)[O-] (stereo unspecified) | > 100 | 5 (≈ 24.9 µM) | > 100 | 10 (≈ 49.7 µM) | 20 (≈ 99.4 µM) | > 80 | >8 | > 1000 | 
5 | C=C(C)c1cnc([N+](=O)[O-])n1C | > 100 | 3.1 (≈ 18.5 µM) | > 100 | 2 (≈ 12 µM) | 10 (≈ 59.8 µM) | 32.5 | 3.25 | 350 | 
6 | COC(C)(C)c1cnc([N+](=O)[O-])n1C | 100 (≈ 502 µM) | 100 (≈ 502 µM) | > 100 | 6.2 (≈ 31.1 µM) | 50 (≈ 251 µM) |  | 0.19 |  | 225
